Consider one compound from ChEMBL document CHEMBL2396581, “20(S)-Protopanaxadiol (PPD) analogues chemosensitize multidrug-resistant cancer cells to clinical anticancer drugs” (Bioorg Med Chem, 2013).

Assay type in all cases: cell-based; call rule not given here
The target of data set [1] is T1, ATP-dependent translocase ABCB1 (Homo sapiens, UniProt P08183). In words: Inhibition of p-gp in human KB/VCR cells assessed as intracellular accumulation of rhodamine123 after 2 hrs by microplate fluorometric analysis. Summed up: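 KBvcr cells plated at 1 × 10^5 per well and incubated 2 h at 37 °C in CO2 incubator with 10 μM Rhodamine123, with or without test compounds. Cells washed with ice-cold PBS, then lysed in 1% SDS/PBS. Fluorescence read at ex 494/em 517 nm. Accumulation ratio taken relative to untreated cells. Mean SD of three independent experiments.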

Data set [2] addresses T1, ATP-dependent translocase ABCB1. In words: Inhibition of p-gp in human KB/VCR cells assessed as potentiation of adriamycin-induced cytotoxicity at 5 uM after 72 hrs by MTT assay relative to verapamil.
Data set [3] has the same target. In words: Inhibition of p-gp in human KB/VCR cells assessed as potentiation of 1 uM docetaxel-induced cytotoxicity at 5 uM after 72 hrs by MTT assay relative to verapamil.
Data set [4] has the same target. In words: Inhibition of p-gp in human KB/VCR cells assessed as intracellular accumulation of rhodamine123 at 2 uM after 2 hrs by microplate fluorometric analysis. In a few lines:
(§1)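 KBvcr cells plated at 1 × 10^5 per well were pretreated with graded compound concentrations, then given Rhodamine123 10 μM for 2 h at 37 °C. Cells were washed with ice-cold PBS and lysed in 1% SDS. Fluorescence (ex 494/em 517 nm) was read on a microplate fluorometer and compared with untreated cells. Three independent experiments.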

For data set [5] the target is unchanged. In words: Inhibition of p-gp in human KB/VCR cells assessed as intracellular accumulation of adriamycin at 5 uM after 3 hrs by fluorescence assay relative to control. In a few lines:
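KBvcr cells plated at 1 × 10^5 per well were given ADM (final 10 μM) with 5 μM compound for 3 h. After ice-cold PBS wash and lysis in 1% SDS, intrinsic ADM fluorescence (ex 485/em 590 nm) was read. Results are expressed as a ratio to the ADM-only control, mean ± SD, n = 3.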

Data set [6] has the same target. In words: Inhibition of p-gp in human KB/VCR cells assessed as potentiation of 1 uM docetaxel-induced cytotoxicity at 5 uM after 72 hrs by MTT assay. In a few lines: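 KBvcr cells seeded at 5 × 10^3 per well were cotreated with 5 μM compound and 1 μM docetaxel for 72 h. Survival (%) was read by MTT and compared with wells without docetaxel.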
For data set [7] the target is unchanged. The data set can be described thus: Inhibition of p-gp in human KB/VCR cells assessed as intracellular accumulation of rhodamine123 at 3 uM after 2 hrs by microplate fluorometric analysis. Summed up:
as §1

Data set [8] has the same target. In words: Inhibition of p-gp in human KB/VCR cells assessed as intracellular accumulation of rhodamine123 at 1 uM after 2 hrs by microplate fluorometric analysis. In a few lines: as §1
Data set [9] shares this target. In words: Inhibition of p-gp in human KB/VCR cells assessed as potentiation of 100 nM docetaxel-induced cytotoxicity after 72 hrs by MTT assay. Summed up: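 KBvcr cells cultured 72 h with fixed 100 nM docetaxel and graded modulator concentrations. Viability read by MTT, formazan at 490 nm. EC50 calculated from dose–response. Mean SD of three independent experiments.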

The target is the same in data set [10]. In words: Inhibition of p-gp in human KB/VCR cells assessed as intracellular accumulation of rhodamine123 at 0.5 uM after 2 hrs by microplate fluorometric analysis. In a few lines: as §1
Data set [11] has the same target. In words: Inhibition of p-gp in human KB/VCR cells assessed as potentiation of vincristine-induced cytotoxicity at 5 uM after 72 hrs by MTT assay relative to verapamil.

T1 sequence (P08183 whole entry): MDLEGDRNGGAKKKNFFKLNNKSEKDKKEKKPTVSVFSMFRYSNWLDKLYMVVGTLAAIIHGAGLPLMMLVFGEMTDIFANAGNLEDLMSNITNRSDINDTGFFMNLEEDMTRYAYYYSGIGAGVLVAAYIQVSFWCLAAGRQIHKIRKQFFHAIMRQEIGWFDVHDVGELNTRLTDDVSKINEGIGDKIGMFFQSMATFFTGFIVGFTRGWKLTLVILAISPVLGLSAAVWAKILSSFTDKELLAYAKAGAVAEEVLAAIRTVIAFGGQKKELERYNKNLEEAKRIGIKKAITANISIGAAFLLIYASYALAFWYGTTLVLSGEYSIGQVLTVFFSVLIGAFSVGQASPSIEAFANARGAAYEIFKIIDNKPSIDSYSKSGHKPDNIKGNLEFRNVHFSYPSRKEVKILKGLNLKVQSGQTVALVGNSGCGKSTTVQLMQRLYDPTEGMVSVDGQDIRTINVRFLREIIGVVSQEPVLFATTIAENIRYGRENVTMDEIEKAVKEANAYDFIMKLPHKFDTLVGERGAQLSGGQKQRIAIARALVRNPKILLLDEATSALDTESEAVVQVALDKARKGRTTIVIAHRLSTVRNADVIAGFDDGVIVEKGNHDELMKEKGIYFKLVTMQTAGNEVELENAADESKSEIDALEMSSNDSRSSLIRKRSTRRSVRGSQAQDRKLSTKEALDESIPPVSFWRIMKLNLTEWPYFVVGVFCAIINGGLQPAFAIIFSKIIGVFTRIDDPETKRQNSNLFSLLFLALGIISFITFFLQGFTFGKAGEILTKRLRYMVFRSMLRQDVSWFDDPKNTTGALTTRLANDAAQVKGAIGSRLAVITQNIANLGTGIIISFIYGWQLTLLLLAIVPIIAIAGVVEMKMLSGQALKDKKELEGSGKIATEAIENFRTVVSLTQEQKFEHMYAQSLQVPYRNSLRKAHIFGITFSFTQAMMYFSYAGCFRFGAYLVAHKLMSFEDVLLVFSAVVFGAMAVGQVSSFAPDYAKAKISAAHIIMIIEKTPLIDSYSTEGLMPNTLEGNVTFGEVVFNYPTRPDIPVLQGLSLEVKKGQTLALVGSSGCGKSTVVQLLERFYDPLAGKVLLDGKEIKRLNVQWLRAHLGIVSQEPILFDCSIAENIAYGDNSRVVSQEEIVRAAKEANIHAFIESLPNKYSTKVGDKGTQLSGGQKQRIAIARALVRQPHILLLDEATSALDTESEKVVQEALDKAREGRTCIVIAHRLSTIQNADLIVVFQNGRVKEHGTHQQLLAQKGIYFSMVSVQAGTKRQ

In the case of `CC1(C)[C@@H](O)CC[C@]2(C)[C@H]3C[C@@H](O)[C@@H]4[C@@H]([C@@](C)(O)CCCNCCc5ccccc5)CC[C@@]4(C)[C@]3(C)CC[C@@H]12`, the “inhibition (INH)” value was “Dose-dependent effect” in data set [1], “Active” in data set [6] and “Dose-dependent effect” in [9]. The fold change (FC) in data set [2] stood at 1.4; in [3], 2.6; in [5] it was 1.3; in data set [11] it was 1.8. The RFU in data set [4] is 63700; in [7] it was 105300; in [8], 48700; in data set [10], 43200.
